# Test results published in ChEMBL document CHEMBL1177719 (J Med Chem, 2010).
# The source made the active and inactive calls. The calls are words filed in the database; no cut-off is given here.
# Columns and labels:
# [1] = Antioxidant activity assessed as DPPH scavenging activity at 340 uM after 30 mins; format: functional
# [2] = target: T1, Prostaglandin G/H synthase 1 (Ovis aries, UniProt P05979); assay: Inhibition of sheep seminal vesicles COX1 assessed as PGE2 production after 10 mins by ELISA
# T1 sequence (P05979 whole entry): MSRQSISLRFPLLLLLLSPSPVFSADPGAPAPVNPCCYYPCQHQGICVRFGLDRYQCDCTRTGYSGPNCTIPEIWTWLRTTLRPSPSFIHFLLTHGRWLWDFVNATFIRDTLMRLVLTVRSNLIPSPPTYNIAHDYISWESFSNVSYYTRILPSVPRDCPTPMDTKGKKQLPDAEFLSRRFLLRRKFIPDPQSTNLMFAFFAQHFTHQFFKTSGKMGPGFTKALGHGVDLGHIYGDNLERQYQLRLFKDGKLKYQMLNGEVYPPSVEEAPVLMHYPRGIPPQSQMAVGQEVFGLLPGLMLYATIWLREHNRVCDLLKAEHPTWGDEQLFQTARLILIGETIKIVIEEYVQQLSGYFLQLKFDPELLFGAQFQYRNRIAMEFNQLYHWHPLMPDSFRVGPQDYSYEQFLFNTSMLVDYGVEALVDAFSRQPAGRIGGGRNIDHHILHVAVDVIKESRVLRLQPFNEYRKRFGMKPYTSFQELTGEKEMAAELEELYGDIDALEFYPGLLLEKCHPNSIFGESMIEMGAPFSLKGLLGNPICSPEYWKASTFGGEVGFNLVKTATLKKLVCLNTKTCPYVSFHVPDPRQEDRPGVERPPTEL
# Summary of the method: (§1)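 Sheep seminal vesicle COX-1; reaction started with arachidonic acid, 10 min at room temperature, stopped with 27.8 μM indomethacin. PGE₂ quantified by competitive ELISA (PGE₂-acetylcholinesterase tracer, Ellman's reagent, 412 nm) against a PGE₂ standard curve. Result as % of solvent control; IC₅₀ from dose-response curves.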
# [3] = Antioxidant activity assessed as nitric oxide scavenging activity at 60 uM; format: functional
# Summary of the method: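 Compounds diluted tenfold in PBS and incubated with sodium nitroprusside (final compound 60 μM, SNP 5 mM) for 3 h at room temperature. Nitrite measured by Griess reagent, absorbance 540 nm. % inhibition given as average of triplicates ± standard deviation.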
# [4] = target: T2, Prostaglandin G/H synthase 1 (Ovis aries) (UniProt P05979); assay: Inhibition of sheep seminal vesicles COX1 assessed as PGE2 production at 34 uM after 10 mins by ELISA relative to control; summary of the method: as §1
# T2 sequence (whole entry): T1 sequence (P05979 whole entry)
# HEK293 = assay: Cytotoxicity against human HEK293 cells at 34 uM; format: cell-based; settings: hek293, 34 µM
# RAW264.7 [5] = assay: Inhibition of LPS-induced iNOS expression in mouse RAW264.7 cells at 34 uM treated 15 mins before LPS challenge measured after 18 hrs by Western blotting; format: functional, cell-based
# Summary of the method: (§2)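 RAW 264.7 cells pretreated 15 min with compound (34 μM), then LPS 1 μg/mL for 18 h. Lysates (30 μg protein) run on 8% SDS-PAGE and transferred to PVDF. Blocked in 5% milk/TBST, probed for iNOS and COX-2 with HRP secondary, ECL detection, β-actin internal control. Band density relative to LPS-treated control; duplicate experiments.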
# [6] = target: NAD(P)H dehydrogenase [quinone] 1 (Mus musculus) (UniProt Q64669); assay: Induction of quinone reductase 1 in mouse Hepa 1c1c7 cells assessed as drug level required to double enzyme activity by MTT assay
# Chain of NAD(P)H dehydrogenase [quinone] 1 (Mus musculus) (Q64669 whole entry): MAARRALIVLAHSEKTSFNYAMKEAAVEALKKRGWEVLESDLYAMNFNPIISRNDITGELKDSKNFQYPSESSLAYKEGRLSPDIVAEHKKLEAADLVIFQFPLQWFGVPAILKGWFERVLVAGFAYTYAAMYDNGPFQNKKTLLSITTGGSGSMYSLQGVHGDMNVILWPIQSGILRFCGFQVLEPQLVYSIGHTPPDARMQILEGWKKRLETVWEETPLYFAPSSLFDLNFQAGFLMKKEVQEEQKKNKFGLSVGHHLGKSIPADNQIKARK
# [7] = target: T3, Nitric oxide synthase, inducible (Mus musculus) (UniProt P29477); assay: Inhibition of iNOS-mediated nitric oxide production in mouse RAW 264.7 cells at 34 uM pretreated 30 mins measured after 20 hrs by Griess reaction method relative to control; format: cell-based
# T3 sequence (whole entry): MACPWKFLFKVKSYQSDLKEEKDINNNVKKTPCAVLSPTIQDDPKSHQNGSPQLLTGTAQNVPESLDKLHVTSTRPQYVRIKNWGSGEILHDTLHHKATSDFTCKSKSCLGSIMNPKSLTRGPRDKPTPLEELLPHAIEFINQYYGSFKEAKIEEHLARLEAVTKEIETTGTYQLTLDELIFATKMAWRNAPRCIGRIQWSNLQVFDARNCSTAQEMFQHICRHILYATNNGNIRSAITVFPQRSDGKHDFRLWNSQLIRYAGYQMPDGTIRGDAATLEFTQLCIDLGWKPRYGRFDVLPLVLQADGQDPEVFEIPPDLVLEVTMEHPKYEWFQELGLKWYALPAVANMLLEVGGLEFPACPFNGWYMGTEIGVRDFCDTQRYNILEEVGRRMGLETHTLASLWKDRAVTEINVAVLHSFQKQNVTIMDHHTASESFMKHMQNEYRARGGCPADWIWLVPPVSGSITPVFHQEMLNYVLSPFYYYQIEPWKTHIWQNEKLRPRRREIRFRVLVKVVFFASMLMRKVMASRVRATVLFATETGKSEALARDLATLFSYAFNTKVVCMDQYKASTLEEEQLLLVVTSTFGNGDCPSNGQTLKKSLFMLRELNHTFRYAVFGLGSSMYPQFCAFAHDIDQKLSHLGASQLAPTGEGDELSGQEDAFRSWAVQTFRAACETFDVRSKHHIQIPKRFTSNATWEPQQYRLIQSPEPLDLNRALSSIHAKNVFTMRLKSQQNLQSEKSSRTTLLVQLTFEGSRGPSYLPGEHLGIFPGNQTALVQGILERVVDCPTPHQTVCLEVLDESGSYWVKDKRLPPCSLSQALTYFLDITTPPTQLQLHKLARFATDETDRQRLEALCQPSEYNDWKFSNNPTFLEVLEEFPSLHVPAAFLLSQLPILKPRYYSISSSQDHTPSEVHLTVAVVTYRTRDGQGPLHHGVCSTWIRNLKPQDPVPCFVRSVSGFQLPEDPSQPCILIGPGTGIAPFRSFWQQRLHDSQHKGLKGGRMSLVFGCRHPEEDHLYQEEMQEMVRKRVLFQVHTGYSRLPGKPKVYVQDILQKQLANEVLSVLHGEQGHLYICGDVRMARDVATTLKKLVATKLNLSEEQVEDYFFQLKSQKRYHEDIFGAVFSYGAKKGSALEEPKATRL
# Summary of the method: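 RAW 264.7 macrophages seeded at 1 × 10⁵ cells/well for 24 h. Compounds in phenol red-free DMEM added 30 min before LPS (1 μg/mL), then 20 h further incubation. Nitrite in medium measured by Griess reagent at 540 nm against a sodium nitrite standard curve; inhibition at 34 μM.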
# RAW264.7 [8] = assay: Inhibition of LPS-induced COX2 expression in mouse RAW264.7 cells at 34 uM treated 15 mins before LPS challenge measured after 18 hrs by Western blotting relative to control; format: functional; summary of the method: as §2
SMILES,inhibition [1] [%],IC50 [2] [µM],Activity [3] [%],inhibition [4] [%],Activity (HEK293),inhibition (RAW264.7 [5]),CD [6] [µM],Activity [7],fold change (FC) (RAW264.7 [8])
O=S(=O)([O-])Oc1cc(O)cc(/C=C/c2ccc(O)cc2)c1.[K+],68,3.6,24.7,74.3,Non-toxic,Active,2.6,inactive,–
O=S(=O)([O-])Oc1ccc(/C=C/c2cc(OS(=O)(=O)[O-])cc(OS(=O)(=O)[O-])c2)cc1.[K+].[K+].[K+],0.4,–,1.6,37.8,Non-toxic,–,> 11.7,inactive,0.69
O=S(=O)([O-])Oc1ccc(/C=C/c2cc(O)cc(O)c2)cc1.[K+],42.8,5.55,10.3,63.2,Non-toxic,Active,> 6.9,inactive,–
O=S(=O)([O-])Oc1cc(/C=C/c2ccc(O)cc2)cc(OS(=O)(=O)[O-])c1.[K+].[K+],14.5,–,1.2,30.9,Non-toxic,–,> 10.1,inactive,0.76
